# Assay outcomes deposited in PubChem by Broad Institute.
# T cruzi growth-1: T. cruzi proliferation inhibition; inhibition, % at 8.34 µM; T. cruzi beta-gal in NIH3T3, GalScreen luminescence, 90 h; 77,000 tested, 5.9% active;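 active = mean inhibition above about 93%, with at least 55% of replicates each passing it, limit read from the data, passing the limit was not always enough; inconclusive = only one of those two conditions holds; inactive = neither condition holds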
# KDM4C inh: KDM4C (human) demethylase inhibition | Q9H3R0 | GST-KDM4C 2-372, H3K9me3 peptide, LANCE TR-FRET | inhibition, % at 12.5 µM | 96,000 tested, 0.15% active;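 active = mean replicate inhibition above about 25%, with at least 55% of replicates also reaching it, limit read from the data, passing the limit was not always enough; inconclusive = only one of those two conditions met; inactive = neither condition met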
#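 Test system: N-terminal GST-fused human GASC-1 (KDM4C) fragment, residues 2-372; quantity: GASC-1 enzyme at 10 nM final in reaction; dosing: single dose; schedule: 30 min demethylation and 1 h detection at room temperature; signal: LANCE TR-FRET, excitation 340 nm, emissions 618 and 671 nm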
# IDH1 R132H inh: blocks human IDH1 R132H reductase activity. AID 624101. 70,000 tested, 0.18% active. O75874. inhibition, % at 10 µM. diaphorase/resazurin fluorescence, 60 min; in the data active = inhibition above about 34%; inconclusive = no clear call, values can overlap the other calls; inactive = below about 11%;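 note: 0% = DMSO and 100% = no enzyme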
# Target sequence (O75874 whole entry R132H): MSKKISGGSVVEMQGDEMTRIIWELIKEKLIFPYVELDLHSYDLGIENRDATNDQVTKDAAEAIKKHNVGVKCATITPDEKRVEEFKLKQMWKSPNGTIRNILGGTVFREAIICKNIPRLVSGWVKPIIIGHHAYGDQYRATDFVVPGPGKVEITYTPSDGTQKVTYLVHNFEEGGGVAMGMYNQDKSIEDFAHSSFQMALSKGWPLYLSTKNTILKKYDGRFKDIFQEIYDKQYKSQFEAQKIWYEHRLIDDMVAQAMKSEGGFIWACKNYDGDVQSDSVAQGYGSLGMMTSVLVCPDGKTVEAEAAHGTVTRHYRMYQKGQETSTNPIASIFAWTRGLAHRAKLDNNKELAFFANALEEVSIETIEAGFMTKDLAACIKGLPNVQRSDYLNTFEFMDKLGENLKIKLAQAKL
# T cruzi growth-2: inhibitors of T. cruzi proliferation. shares compounds with T cruzi growth-1. T. cruzi beta-gal in NIH3T3, GalScreen luminescence, 90 h. inhibition, % at 8.35 µM. 5,600 tested, 72% active. AID 651739;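 active = mean replicate inhibition above about 95% and at least 55% of replicates individually reaching it, limit read from the data; inconclusive = only one of the two criteria is met; inactive = neither criterion is met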
# T cruzi growth-3: blocks T. cruzi growth in NIH3T3 host cells; shares compounds with T cruzi growth-1; T. cruzi beta-gal in NIH3T3, GalScreen luminescence, 90 h; inhibition, % at 2.09 µM; 5,600 tested, 21% active;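 active = mean inhibition above about 95%, with at least 55% of replicates also reaching it, limit read from the data; inconclusive = meets just one of the two conditions; inactive = meets neither condition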;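 note: plate controls were neutral control median for no effect and positive control median for full effect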
# NIH3T3 tox: cytotoxicity in mouse NIH/3T3 fibroblasts. cytotoxicity (signal decrease), % at 8.35 µM. shares compounds with T cruzi growth-1. 5,600 tested, 14% active. AID 651742. NIH/3T3 viability, CellTiter-Glo ATP luminescence, 90 h;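 active = mean signal decrease across replicates above about 35% based on untreated-well scatter, with enough replicates individually passing, limit read from the data; inconclusive = no rule stated though some were filed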;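 note: 0% = median of neutral control wells and 100% = median of positive control wells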
# NIH3T3 tox 2: cytotoxicity in mouse NIH/3T3 fibroblasts | shares compounds with T cruzi growth-1 | NIH/3T3 viability, CellTiter-Glo ATP luminescence, 90 h | inhibition, % at 24.9 µM | 5,600 tested, 56% active;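 active = mean loss of cell viability signal at or above a set limit, and enough replicates individually reaching it; inconclusive = meets only the mean limit or only the replicate share; inactive = meets neither condition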;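 note: 0% = median of neutral control wells and 100% = median of positive control wells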
# An asterisk follows results filed as active; ? = inconclusive; . = not tested or not shown. The full list was thinned out, with hits kept by preference.
SMILES,T cruzi growth-1,KDM4C inh,IDH1 R132H inh,T cruzi growth-2,T cruzi growth-3,NIH3T3 tox,NIH3T3 tox 2
COc1ccc(NC(=O)CSc2nc3c(cc2C#N)CCCCC3)cc1OC,.,.,0.1,.,.,.,.
COCC#Cc1ccc([C@H]2[C@@H](CO)N3CCCCN(Cc4cncnc4)C[C@H]23)cc1,108.8*,0.4,.,111.6*,56.0,17.3,15.2
OC[C@@H]1[C@H](c2ccc(C#CC3CC3)cc2)[C@H]2CN(CCC(F)(F)F)CCCCN12,104.9*,.,.,107.7*,?,28.6,104.4*
C[C@@H]1CN([C@H](C)CO)S(=O)(=O)c2ccc(-c3ccncc3)cc2O[C@H]1CN(C)C(=O)Nc1ccc(C(F)(F)F)cc1,?,1.8,3.4,106.1*,89.6,38.5*,72.7*
OC[C@@H]1[C@H](c2ccc(-c3ccc(F)cc3)cc2)[C@@H]2CN(Cc3ccccn3)CCCCN12,70.1,1.0,.,.,.,.,.
C=C(C)[C@@H]1CC=C(/C=N/NC(=O)CCCCCCC(=O)OC)CC1,.,.,0.3,.,.,.,.
COC(=O)c1cc(NC(=O)CSc2nc(C)cc(C)n2)cc(C(=O)OC)c1,.,.,-0.1,.,.,.,.
Cc1ccccc1NC(=O)C(=O)NCc1cccnc1,.,.,-0.3,.,.,.,.
CCOc1ccc(C(Nc2cccc(C)n2)c2ccc3ccc(C)nc3c2O)cc1 (centres undefined),.,.,-0.2,.,.,.,.
COc1ccc2c3c(n(C)c2c1)[C@@H](CO)N(S(C)(=O)=O)CC31CN(C(=O)C2CCCC2)C1,.,-0.1,.,.,.,.,.
Cc1ccccc1-c1ccc([C@H]2[C@H]3CN(C(=O)NC4CCCC4)CCCCN3[C@H]2CO)cc1,112.4*,-1.7,.,105.5*,52.7,-10.7,54.7*
O=C(O)CCCCCCC(=O)N/N=C/c1ccc(O)cc1Br,.,.,0.1,.,.,.,.
Cc1cc(C)cc(N(C(C)C(=O)O)S(C)(=O)=O)c1 (centres undefined),.,.,-0.1,.,.,.,.
C[C@@H]1CCCCO[C@H](CN(C)S(=O)(=O)c2ccc(F)cc2)[C@@H](C)CN([C@@H](C)CO)C(=O)c2cc(NC(=O)Nc3ccc4c(c3)OCO4)ccc2O1,34.5,-0.4,.,.,.,.,.
COC(=O)Cc1c(/C(Cl)=C/C(=O)O)oc2cc(C)cc(O)c2c1=O,.,.,-0.5,.,.,.,.
Cc1cccc(-c2ccc([C@H]3[C@@H](CO)N4CCCCN(C(=O)c5ccncc5)C[C@H]34)cc2)c1,?,-1.6,.,104.7*,94.7,11.7,24.5*
CN(C)C(=O)c1cccc(-c2ccc([C@@H]3[C@@H](CO)N4CCCCN(C(=O)C5CCC5)C[C@H]34)cc2)c1,84.2,1.6,.,.,.,.,.
COc1ccc(NC(=O)N2CCCCN3[C@H](CO)[C@@H](c4ccc(-c5ccccc5C)cc4)[C@H]3C2)cc1,109.1*,-2.1,.,102.7*,79.4,40.3*,102.9*
CCc1ccc(N2C(=S)N(C(=O)c3cccs3)C3CC2(C)Oc2ccccc23)cc1 (centres undefined),.,.,0.0,.,.,.,.
COc1ccc(NC(=O)N2CCCCN3[C@@H](CO)[C@@H](c4ccc(-c5ccccc5C)cc4)[C@@H]3C2)cc1,107.9*,-1.7,.,82.7,82.3,110.7*,101.8*
Cc1ccc(S(=O)(=O)N(C)C[C@@H]2OCCCC[C@H](C)Oc3ccc(NC(=O)NC4CCCCC4)cc3C(=O)N([C@H](C)CO)C[C@@H]2C)cc1,98.8*,0.4,.,107.1*,64.2,-6.8,0.2
COc1cc(O)c(Oc2cc(C)cc(O)c2C(=O)O)c(CO)c1,.,.,0.6,.,.,.,.
C[C@@H]1CN([C@@H](C)CO)C(=O)c2cccc(NC(=O)Nc3ccc(C(F)(F)F)cc3)c2O[C@H]1CN(C)S(=O)(=O)c1ccc(Cl)cc1,?,.,0.6,.,.,.,.
C[C@@H](O)C#Cc1ccc([C@@H]2[C@@H](CO)N3CCCCN(C(=O)Nc4ccccc4)C[C@@H]23)cc1,72.8,1.1,.,.,.,.,.
C[C@@H]1CN([C@H](C)CO)S(=O)(=O)c2ccc(-c3cncnc3)cc2O[C@@H]1CN(C)Cc1cccnc1,50.8,8.2,1.4,.,.,.,.
SMILES,T cruzi growth-1,KDM4C inh,IDH1 R132H inh,T cruzi growth-2,T cruzi growth-3,NIH3T3 tox,NIH3T3 tox 2
COc1cccc(NC(=O)N2[C@H](CO)[C@H](c3ccccc3)[C@@H]2CNC(C)C)c1,114.9*,-0.5,.,90.8,27.2,1.0,-6.1
CCC(=O)N1[C@@H](CO)[C@@H](c2ccc(-c3cccnc3)cc2)[C@@H]1CN(CC)C(C)=O,97.7*,0.1,.,-4.4,17.8,-3.0,13.0
Cc1sc2ncnc(SCC(=O)Nc3ccc(F)cc3)c2c1C,.,.,-0.1,.,.,.,.
CC(=O)N1CCCCN2[C@H](CO)[C@H](c3ccc(-c4ccc(F)cc4)cc3)[C@H]2C1,46.1,0.9,.,.,.,.,.
O=C(Nc1ccccc1[N+](=O)[O-])C1Cc2ccccc2CN1S(=O)(=O)c1ccc(F)cc1 (centres undefined),.,.,0.8,.,.,.,.
N#C[C@@H]1[C@H](c2ccc(C#Cc3ccc(F)cc3)cc2)[C@@H](CO)N1C(=O)C1CC1,102.8*,0.7,.,104.5*,108.0*,0.5,98.0*
COCC(=O)N1CCCCN2[C@H](CO)[C@H](c3ccc(-c4ccc(C)cc4)cc3)[C@@H]2C1,90.9,-0.6,.,.,.,.,.
C[C@H]1CN([C@@H](C)CO)C(=O)c2cccc(NC(=O)c3nc4ccccc4s3)c2O[C@H]1CN(C)Cc1ccccc1,76.8,0.7,.,.,.,.,.
COc1cccc(S(=O)(=O)N(C)C[C@@H]2Oc3ncc(C#Cc4ccc(C(F)(F)F)cc4)cc3C(=O)N([C@H](C)CO)C[C@@H]2C)c1,103.4*,-1.1,.,96.1*,113.1*,31.8,30.7*
Cc1ccccc1NC(=O)CSc1nnc(-c2ccc(C(C)(C)C)cc2)n1C,.,.,0.2,.,.,.,.
C[C@H](CO)N1C[C@H](C)[C@@H](CN(C)C(=O)Nc2ccc(F)cc2)OCCCC[C@H](C)Oc2ccc(NC(=O)Nc3cccc4ccccc34)cc2C1=O,105.1*,12.1,3.3,106.7*,55.2,9.1,?
CO[C@H]1CN(C)C(=O)c2cc(NC(C)=O)ccc2OC[C@@H](C)N(Cc2cncnc2)C[C@H]1C,-5.7,0.1,0.3,.,.,.,.
N#C[C@H]1N[C@@H](CO)[C@@H]1c1ccc(-c2ccccc2F)cc1,58.2,-2.3,.,.,.,.,.
C[C@H]1CN([C@@H](C)CO)C(=O)Cc2cc(NC(=O)C3CC3)ccc2O[C@@H]1CN(C)Cc1ccc(-c2ccccc2)cc1,92.3,-0.2,3.3,.,.,.,.
CO[C@@H]1CN(C)C(=O)c2cc(NC(=O)C3CC3)ccc2OC[C@H](C)N(Cc2nccs2)C[C@@H]1C,.,-2.0,0.2,.,.,.,.
C[C@@H]1CN([C@@H](C)CO)C(=O)c2cc(NC(=O)c3ccccc3)ccc2O[C@@H](C)CCCCO[C@@H]1CN(C)Cc1ccncc1,114.0*,1.4,.,99.8*,29.2,-14.0,13.5
O=C(C[C@H]1CC[C@H]2[C@@H](COC[C@@H](O)CN2Cc2cc(F)ccc2F)O1)N[C@@H]1CCN(Cc2ccccc2)C1,99.3*,-0.4,.,69.8,66.0,-4.7,-8.5
